Test results: ChEMBL document CHEMBL3808357, “Discovery of N-(3-((1-Isonicotinoylpiperidin-4-yl)oxy)-4-methylphenyl)-3-(trifluoromethyl)benzamide (CHMFL-KIT-110) as a Selective, Potent, and Orally Available Type II c-KIT Kinase Inhibitor for Gastrointestinal Stromal Tumors (GISTs)” (J Med Chem, 2016)

How the values were obtained:
K562 = test: Antiproliferative activity against BCR-ABL dependent human K562 cells assessed as reduction in cell viability after 72 hrs by celltiter-glo/CCK8 assay; type: functional; settings: K562, 72 h
In short: (§1)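 Cells were seeded at 1 to 3 × 10⁴ cells/mL with serial compound concentrations and incubated 72 h at 37 °C, 5% CO₂. Viability was read by CellTiter-Glo luminescence or CCK-8 absorbance (450/655 nm). GI50 values are from triplicate testing. GIST-T1 and CHO were grown in DMEM/10% FBS; GIST-882, GIST-48B and MV4-11 in IMDM/10% FBS; other lines in RPMI 1640/10% FBS.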

[1] = target: Mast/stem cell growth factor receptor Kit (Homo sapiens) (UniProt P10721); test: Inhibition of Tel-fused cKIT (unknown origin) transfected in mouse BAF3 cells assessed as decrease in cell proliferation after 72 hrs by celltiter-glo/CCK8 assay; type: cell-based; in short: as §1
[2] = Antiproliferative activity against mouse BAF3 cells; type: cell-based
[3] = Antiproliferative activity against cKIT dependent human GIST882 cells assessed as reduction in cell viability after 72 hrs by celltiter-glo/CCK8 assay; type: functional; settings: GIST882, 72 h; in short: as §1
[4] = Antiproliferative activity against FLT3-ITD dependent human MOLM14 cells assessed as reduction in cell viability after 72 hrs by celltiter-glo/CCK8 assay; type: functional; settings: MOLM-14, 72 h; in short: as §1
[5] = Antiproliferative activity against BCR-ABL dependent human KU812 cells assessed as reduction in cell viability after 72 hrs by celltiter-glo/CCK8 assay; type: functional; settings: KU812, 72 h; in short: as §1
[6] = Antiproliferative activity against human U937 cells assessed as reduction in cell viability after 72 hrs by celltiter-glo/CCK8 assay; type: functional; settings: U-937, 72 h; in short: as §1
MV4-11 = test: Antiproliferative activity against FLT3-ITD dependent human MV4-11 cells assessed as reduction in cell viability after 72 hrs by celltiter-glo/CCK8 assay; type: functional; settings: MV4-11, 72 h; in short: as §1
[7] = Antiproliferative activity against human HL60 cells assessed as reduction in cell viability after 72 hrs by celltiter-glo/CCK8 assay; type: functional; settings: HL-60, 72 h; in short: as §1
[8] = Antiproliferative activity against CHO cells assessed as reduction in cell viability after 72 hrs by celltiter-glo/CCK8 assay; type: cell-based, Cricetulus griseus; settings: chinese hamster; in short: as §1
[9] = Antiproliferative activity against cKIT dependent human GISTT1 cells assessed as reduction in cell viability after 72 hrs by celltiter-glo/CCK8 assay; type: functional; settings: GISTT1, 72 h; in short: as §1
[10] = Antiproliferative activity against human Rec1 cells assessed as reduction in cell viability after 72 hrs by celltiter-glo/CCK8 assay; type: functional; settings: Rec1, 72 h; in short: as §1
[11] = Antiproliferative activity against human BCR-ABL dependent MEG01 cells assessed as reduction in cell viability after 72 hrs by celltiter-glo/CCK8 assay; type: functional; settings: MEG-01, 72 h
[12] = Antiproliferative activity against CHL cells assessed as reduction in cell viability after 72 hrs by celltiter-glo/CCK8 assay; type: cell-based, Cricetulus griseus; settings: chinese hamster; in short: as §1
[13] = test system: Mast/stem cell growth factor receptor Kit (Homo sapiens), P10721 [V654A]; test: Inhibition of Tel-fused cKIT V654A mutant (unknown origin) transfected in mouse BAF3 cells assessed as decrease in cell proliferation after 72 hrs by celltiter-glo/CCK8 assay; type: cell-based
In short: (§2)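 Stable BaF3 lines made by retroviral transduction with mutagenized TEL-KIT MSCV vectors, puromycin selection 48 h, then gradual IL-3 withdrawal until IL-3-independent; grown in RPMI 1640 with 10% FBS. Cells at 1 to 3 × 10⁴ cells/mL exposed to a concentration series for 72 h; viability read by CellTiter-Glo luminescence or CCK-8 absorbance (450/655 nm); GI50 from triplicate testing.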

[14] = Antiproliferative activity against human GIST48B cells assessed as reduction in cell viability after 72 hrs by celltiter-glo/CCK8 assay; type: functional; in short: as §1
[15] = test system: Mast/stem cell growth factor receptor Kit (Homo sapiens), P10721 [D816V]; test: Inhibition of Tel-fused cKIT D816V mutant (unknown origin) transfected in mouse BAF3 cells assessed as decrease in cell proliferation after 72 hrs by celltiter-glo/CCK8 assay; type: cell-based; in short: as §2
[16] = test system: Mast/stem cell growth factor receptor Kit (Homo sapiens), P10721 [T670I]; test: Inhibition of Tel-fused cKIT T670I mutant (unknown origin) transfected in mouse BAF3 cells assessed as decrease in cell proliferation after 72 hrs by celltiter-glo/CCK8 assay; type: cell-based; in short: as §2
[17] = test system: Mast/stem cell growth factor receptor Kit (Homo sapiens), P10721 [V559D,T670I]; test: Inhibition of Tel-fused cKIT T670I/V559D double mutant (unknown origin) transfected in mouse BAF3 cells assessed as decrease in cell proliferation after 72 hrs by celltiter-glo/CCK8 assay; type: cell-based; in short: as §2
[18] = test system: Mast/stem cell growth factor receptor Kit (Homo sapiens), P10721 [V559D]; test: Inhibition of Tel-fused cKIT V559D mutant (unknown origin) transfected in mouse BAF3 cells assessed as decrease in cell proliferation after 72 hrs by celltiter-glo/CCK8 assay; type: cell-based; in short: as §2
[19] = test system: Mast/stem cell growth factor receptor Kit (Homo sapiens), P10721 [V559D,V654A]; test: Inhibition of Tel-fused cKIT V559D/V654A double mutant (unknown origin) transfected in mouse BAF3 cells assessed as decrease in cell proliferation after 72 hrs by celltiter-glo/CCK8 assay; type: cell-based; in short: as §2
[20] = test system: Mast/stem cell growth factor receptor Kit (Homo sapiens), P10721 [N822K]; test: Inhibition of Tel-fused cKIT N822K mutant (unknown origin) transfected in mouse BAF3 cells assessed as decrease in cell proliferation after 72 hrs by celltiter-glo/CCK8 assay; type: cell-based
[21] = target: Mast/stem cell growth factor receptor Kit (Homo sapiens) (UniProt P10721); test: Inhibition of Tel-fused cKIT L567P mutant (unknown origin) transfected in mouse BAF3 cells assessed as decrease in cell proliferation after 72 hrs by celltiter-glo/CCK8 assay; type: cell-based

Sequence of Mast/stem cell growth factor receptor Kit (Homo sapiens) (P10721 whole entry, the tested form may be a part): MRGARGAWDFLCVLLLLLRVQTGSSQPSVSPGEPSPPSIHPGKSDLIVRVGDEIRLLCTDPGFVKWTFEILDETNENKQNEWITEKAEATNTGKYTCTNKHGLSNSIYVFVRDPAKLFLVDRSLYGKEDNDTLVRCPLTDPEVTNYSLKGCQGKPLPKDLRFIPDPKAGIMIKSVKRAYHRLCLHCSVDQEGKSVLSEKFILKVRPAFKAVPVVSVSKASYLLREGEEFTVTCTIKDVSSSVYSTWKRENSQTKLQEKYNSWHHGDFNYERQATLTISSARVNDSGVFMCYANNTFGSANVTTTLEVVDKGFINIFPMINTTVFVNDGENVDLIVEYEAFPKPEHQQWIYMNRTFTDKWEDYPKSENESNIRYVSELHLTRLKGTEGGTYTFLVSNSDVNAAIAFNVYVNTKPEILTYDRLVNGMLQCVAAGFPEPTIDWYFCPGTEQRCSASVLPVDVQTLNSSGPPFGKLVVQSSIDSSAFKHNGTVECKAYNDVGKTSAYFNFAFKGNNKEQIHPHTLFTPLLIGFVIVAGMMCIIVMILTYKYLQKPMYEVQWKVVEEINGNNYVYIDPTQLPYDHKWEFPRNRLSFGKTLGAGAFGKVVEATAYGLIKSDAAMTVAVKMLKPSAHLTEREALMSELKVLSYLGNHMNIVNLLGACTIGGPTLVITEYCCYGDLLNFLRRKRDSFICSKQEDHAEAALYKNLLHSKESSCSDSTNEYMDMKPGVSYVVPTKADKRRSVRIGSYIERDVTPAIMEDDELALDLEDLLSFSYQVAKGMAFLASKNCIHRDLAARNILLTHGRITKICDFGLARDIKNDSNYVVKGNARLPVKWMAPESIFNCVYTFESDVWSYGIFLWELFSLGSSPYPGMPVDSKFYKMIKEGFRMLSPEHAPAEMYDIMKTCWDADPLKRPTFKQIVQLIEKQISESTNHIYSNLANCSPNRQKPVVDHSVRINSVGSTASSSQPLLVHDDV
Sequence of Mast/stem cell growth factor receptor Kit (Homo sapiens), P10721 [V559D] (P10721 whole entry V559D, the tested form may be a part): as the sequence (P10721 whole entry, the tested form may be a part) above, with V559D counted along it
Sequence of Mast/stem cell growth factor receptor Kit (Homo sapiens), P10721 [V654A] (P10721 whole entry V654A, the tested form may be a part): as the sequence (P10721 whole entry, the tested form may be a part) above, with V654A counted along it
Sequence of Mast/stem cell growth factor receptor Kit (Homo sapiens), P10721 [V559D,T670I] (P10721 whole entry V559D/T670I, the tested form may be a part): as the sequence (P10721 whole entry, the tested form may be a part) above, with V559D, T670I counted along it
Sequence of Mast/stem cell growth factor receptor Kit (Homo sapiens), P10721 [D816V] (P10721 whole entry D816V, the tested form may be a part): as the sequence (P10721 whole entry, the tested form may be a part) above, with D816V counted along it
Sequence of Mast/stem cell growth factor receptor Kit (Homo sapiens), P10721 [V559D,V654A] (P10721 whole entry V559D/V654A, the tested form may be a part): as the sequence (P10721 whole entry, the tested form may be a part) above, with V559D, V654A counted along it
Sequence of Mast/stem cell growth factor receptor Kit (Homo sapiens), P10721 [T670I] (P10721 whole entry T670I, the tested form may be a part): as the sequence (P10721 whole entry, the tested form may be a part) above, with T670I counted along it
Sequence of Mast/stem cell growth factor receptor Kit (Homo sapiens), P10721 [N822K] (P10721 whole entry N822K, the tested form may be a part): as the sequence (P10721 whole entry, the tested form may be a part) above, with N822K counted along it

Cc1ccc(NC(=O)c2ccc3c(c2)OCO3)cc1OC1CCN(C(=O)c2cccnc2)CC1
GI50 (K562): > 10000 nM
GI50 [1]: 4800 nM
GI50 [2]: > 10000 nM

O=C(Nc1cccc(OC2CCCN(C(=O)c3cccnc3)C2)c1)c1cccc(C(F)(F)F)c1 (configuration not stated)
GI50 (K562): > 10000 nM
GI50 [1]: 8070 nM
GI50 [2]: 8070 nM

CCN(CC)CCNC(=O)c1c(C)[nH]c(/C=C2\C(=O)Nc3ccc(F)cc32)c1C [SUNITINIB]
GI50 [3]: 110 nM
GI50 [4]: 5 nM
GI50 [5]: 1100 nM
GI50 [6]: 1700 nM
GI50 (K562): 1000 nM
GI50 [1]: 78 nM
GI50 (MV4-11): 1 nM
GI50 [7]: 1 nM
GI50 at 72 h [8]: 2030 nM
GI50 [9]: 41 nM
GI50 [10]: 870 nM
GI50 [11]: 1200 nM
GI50 at 72 h [12]: 2480 nM
GI50 [2]: 2780 nM
GI50 [13]: 20 nM
GI50 [14]: 2010 nM
GI50 [15]: 1380 nM
GI50 [16]: 2 nM
GI50 [17]: 53 nM
GI50 [18]: 9 nM

Cc1ccc(NC(=O)c2cccc(C(F)(F)F)c2)cc1OC1CCN(C(=O)c2ccccn2)CC1
GI50 (K562): > 10000 nM
GI50 [1]: 330 nM
GI50 [2]: > 10000 nM

O=C(Nc1cccc(OC2CCCN(C(=O)c3ccno3)C2)c1)c1cccc(C(F)(F)F)c1 (configuration not stated)
GI50 (K562): > 10000 nM
GI50 [1]: > 10000 nM
GI50 [2]: > 10000 nM

Cc1ccc(NC(=O)c2cc(Cl)cc(C(F)(F)F)c2)cc1OC1CCN(C(=O)c2ccno2)CC1
GI50 (K562): 1950 nM
GI50 [1]: 150 nM
GI50 [2]: > 10000 nM

Cc1ccc(NC(=O)c2cccc(C(F)(F)F)c2)cc1OC1CCN(C(=O)c2ccno2)CC1
GI50 (K562): 160 nM
GI50 [1]: 220 nM
GI50 [2]: > 10000 nM

Cc1ccc(NC(=O)c2ccc(C)c(C(F)(F)F)c2)cc1OC1CCN(C(=O)c2cncs2)CC1
GI50 (K562): 5240 nM
GI50 [1]: 100 nM
GI50 [2]: > 10000 nM

Cc1ccc(NC(=O)c2cccc(C(F)(F)F)c2)cc1OC1CCN(C(=O)c2cccnc2)CC1
GI50 (K562): 2940 nM
GI50 [1]: 110 nM
GI50 [2]: > 10000 nM

O=C(Nc1ccc(Cl)c(OC2CCN(C(=O)c3cccnc3)CC2)c1)c1cccc(C(F)(F)F)c1
GI50 (K562): 2800 nM
GI50 [1]: 960 nM
GI50 [2]: > 10000 nM

Cc1ccc(NC(=O)c2cccc(C(F)(F)F)n2)cc1OC1CCN(C(=O)c2ccno2)CC1
GI50 (K562): > 10000 nM
GI50 [1]: > 10000 nM
GI50 [2]: > 10000 nM

Cc1ccc(NC(=O)c2cccc(C(F)(F)F)c2)cc1OCCNC(=O)c1cccnc1
GI50 (K562): > 10000 nM
GI50 [1]: 7940 nM
GI50 [2]: > 10000 nM

Cc1ccc(NC(=O)Nc2ccc(Cl)c(C(F)(F)F)c2)cc1OC1CCN(C(=O)c2cccnc2)CC1
GI50 (K562): 780 nM
GI50 [1]: 2600 nM
GI50 [2]: 3300 nM

Cc1ccc(NC(=O)c2cnc3ccccc3c2)cc1OC1CCN(C(=O)c2cccnc2)CC1
GI50 (K562): > 10000 nM
GI50 [1]: 5550 nM
GI50 [2]: > 10000 nM

Cc1ccc(NC(=O)c2cc(F)cc(C(F)(F)F)c2)cc1OC1CCN(C(=O)c2cccnc2)CC1
GI50 (K562): 4560 nM
GI50 [1]: 150 nM
GI50 [2]: > 10000 nM

Cc1ccc(NC(=O)c2ccc(CN3CCN(C)CC3)cc2)cc1Nc1nccc(-c2cccnc2)n1 [IMATINIB]
GI50 [19]: 3000 nM
GI50 [3]: 14 nM
GI50 [4]: > 10000 nM
GI50 [6]: > 10000 nM
GI50 (K562): 120 nM
GI50 [20]: 1290 nM
GI50 [1]: 400 nM
GI50 (MV4-11): > 10000 nM
GI50 [7]: > 10000 nM
GI50 at 72 h [8]: > 10000 nM
GI50 [9]: 8 nM
GI50 [10]: > 10000 nM
GI50 at 72 h [12]: > 10000 nM
GI50 [2]: > 10000 nM
GI50 [21]: 100 nM
GI50 [13]: 2490 nM
GI50 [14]: > 10000 nM
GI50 [17]: 6670 nM
GI50 [18]: 39 nM

COc1ccc(NC(=O)c2cccc(C(F)(F)F)c2)cc1OC1CCN(C(=O)c2cccnc2)CC1
GI50 (K562): > 10000 nM
GI50 [1]: > 10000 nM
GI50 [2]: > 10000 nM

Cc1ccc(NC(=O)c2ccc(C)c(C(F)(F)F)c2)cc1OC1CCN(C(=O)c2cccnc2)CC1
GI50 (K562): 5850 nM
GI50 [1]: 83 nM
GI50 [2]: 5470 nM

Cc1ccc(NC(=O)c2cccc(C(F)(F)F)c2)cc1OCCNC(=O)c1ccno1
GI50 (K562): > 10000 nM
GI50 [1]: 9970 nM
GI50 [2]: > 10000 nM

C=CC(=O)N1CCC(Oc2cc(NC(=O)c3cccc(C(F)(F)F)c3)ccc2C)CC1
GI50 (K562): 8360 nM
GI50 [1]: 620 nM
GI50 [2]: > 10000 nM

Cc1ccc(NC(=O)c2ccc(C)c(C(F)(F)F)c2)cc1OC1CCN(C(=O)c2ccno2)CC1
GI50 (K562): 1960 nM
GI50 [1]: 65 nM
GI50 [2]: 8940 nM

Cc1ccc(NC(=O)c2ccc(C)c(C(F)(F)F)c2)cc1OC1CCN(C(=O)c2ccncc2)CC1
GI50 (K562): 2320 nM
GI50 [1]: 31 nM
GI50 [2]: 6390 nM

Cc1ccc(NC(=O)c2cc(C(C)(C)C)on2)cc1OC1CCN(C(=O)c2cccnc2)CC1
GI50 (K562): 9920 nM
GI50 [1]: 340 nM
GI50 [2]: > 10000 nM

O=C(Nc1cccc(OC2CCN(C(=O)c3cccnc3)CC2)c1)c1cccc(C(F)(F)F)c1
GI50 (K562): > 10000 nM
GI50 [1]: 490 nM
GI50 [2]: > 10000 nM

COc1cccc(C(=O)Nc2ccc(C)c(OC3CCN(C(=O)c4cccnc4)CC3)c2)c1
GI50 (K562): > 10000 nM
GI50 [1]: 1480 nM
GI50 [2]: > 10000 nM

CCC(=O)N1CCC(Oc2cc(NC(=O)c3cccc(C(F)(F)F)c3)ccc2C)CC1
GI50 (K562): > 10000 nM
GI50 [1]: 1550 nM
GI50 [2]: > 10000 nM

Cc1ccc(NC(=O)c2cc(Cl)cc(C(F)(F)F)c2)cc1OC1CCN(C(=O)c2cccnc2)CC1
GI50 (K562): 3660 nM
GI50 [1]: 160 nM
GI50 [2]: > 10000 nM

Cc1ccc(NC(=O)c2cccc(C(F)(F)F)n2)cc1OC1CCN(C(=O)c2cccnc2)CC1
GI50 (K562): > 10000 nM
GI50 [1]: > 10000 nM
GI50 [2]: > 10000 nM
